# Source: PubChem BioAssay (several laboratories)
# Shown are actives, neighbours in structure and some others; about 5.4% of the full set was active somewhere.
# aSyn UTR inh: 5' untranslated region of α-synuclein, MLPCN primary screen; alpha-synuclein 5'UTR reporter, inhibitor activity; inhibition, % (tested at 7.5 µM); 0.82% of 300,000 active; AID 1813; in the data active means inhibition above about 60%;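 further: H4 neuroglioblastoma cells stably carrying SNCA 5'UTR luciferase fusion; 0% = DMSO wells and 100% = positive control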
# Mdm2 MdmX PPI: human Mdm2/MdmX binding inhibition; SaOS-2 split-luciferase Mdm2/MdmX complementation, luminescence; 3% of 330,000 active; inhibition, % at 8 µM; AID 485346;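 active means inhibition of at least 50% at 8 µM in the primary screen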
# Target sequence (O15151 whole entry, looked up): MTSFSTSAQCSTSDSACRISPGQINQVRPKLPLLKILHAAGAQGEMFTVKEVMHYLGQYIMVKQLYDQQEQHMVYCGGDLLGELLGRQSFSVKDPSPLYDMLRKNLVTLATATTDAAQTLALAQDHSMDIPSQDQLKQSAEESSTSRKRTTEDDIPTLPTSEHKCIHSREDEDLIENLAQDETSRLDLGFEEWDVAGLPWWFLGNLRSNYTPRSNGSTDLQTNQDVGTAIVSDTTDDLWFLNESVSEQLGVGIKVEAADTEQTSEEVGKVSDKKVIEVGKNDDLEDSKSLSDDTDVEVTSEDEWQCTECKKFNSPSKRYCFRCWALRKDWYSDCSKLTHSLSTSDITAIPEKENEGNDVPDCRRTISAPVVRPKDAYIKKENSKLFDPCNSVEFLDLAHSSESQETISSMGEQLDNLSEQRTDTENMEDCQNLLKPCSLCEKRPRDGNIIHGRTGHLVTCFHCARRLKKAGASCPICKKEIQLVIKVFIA
# Target sequence (Q00987 whole entry, looked up): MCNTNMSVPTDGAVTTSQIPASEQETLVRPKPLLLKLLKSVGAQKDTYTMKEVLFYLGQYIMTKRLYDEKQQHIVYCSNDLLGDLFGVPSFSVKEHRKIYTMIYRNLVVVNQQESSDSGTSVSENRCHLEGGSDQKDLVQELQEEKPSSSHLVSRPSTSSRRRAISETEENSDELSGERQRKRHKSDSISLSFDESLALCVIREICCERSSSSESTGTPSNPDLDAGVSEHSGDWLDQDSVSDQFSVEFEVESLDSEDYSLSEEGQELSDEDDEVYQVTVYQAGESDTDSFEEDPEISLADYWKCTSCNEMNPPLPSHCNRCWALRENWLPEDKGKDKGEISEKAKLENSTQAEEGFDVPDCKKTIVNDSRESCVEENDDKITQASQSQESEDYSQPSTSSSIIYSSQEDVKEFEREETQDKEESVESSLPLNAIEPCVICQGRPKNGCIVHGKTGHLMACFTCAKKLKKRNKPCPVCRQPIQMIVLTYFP
# T cruzi inh: T. cruzi replication inhibition. T. cruzi beta-gal in NIH3T3, luminescence, 90 h. inhibition, % (no concentration beside the values). 1.4% of 300,000 active. AID 1885;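 active means mean inhibition across valid replicates above about 55%, limit read from the data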;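 further: signal also drops with host cell toxicity which is not excluded here; 0% = plate median of DMSO wells and 100% = zero luminescence signal; higher percent means less beta-gal luminescence so fewer parasites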
#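 Read-out: Parasite load inhibition, % | Test system: Mouse NIH/3T3 fibroblasts infected with β-gal-expressing T. cruzi Tulahuen C4 | Amount: 5,000 cells/well | Medium: DMEM, 2% fetal bovine serum | Signal: GalScreen β-gal luminescence, detergent lysis, 60 min | Timing: 3 h attach, ≥90 h co-culture | Also added: Tulahuen C4 trypomastigotes, 5000/well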
# CSC inhib: blocks cancer stem cells; cancer stem cell-like cells viability, luminescence; inhibition, % at 7.5 µM; 1.1% of 300,000 active; in the data active means inhibition above about 75%; tested in HMLE shEcad cells
# SKKanGAS inh: blocks kanamycin growth of S. pyogenes SKKanGAS strain; BacTiter-Glo, 6 h; inhibition, % at 7.5 µM; 1.3% of 300,000 active; AID 1662;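 active means mean replicate score, as percent of positive control median, at least 50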;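 further: strain carries kanamycin resistance gene driven by streptokinase promoter and grows in 40 µg/ml kanamycin; loss of luminescence reflects streptokinase promoter inhibition or plain growth inhibition; 0% = median of DMSO wells and 100% = positive control at its reference dose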
# Mdm2 MdmX conf: confirmation of human Mdm2/MdmX interaction inhibitors | shares compounds with Mdm2 MdmX PPI | Mdm2-MdmX binding, luminescent assay | inhibition, % at 8 µM | 55% of 10,000 active; in the data active means inhibition above about 40%
# Full FLuc ctr: counter-screen for Mdm2/MdmX inhibitors: full-length luciferase. shares compounds with Mdm2 MdmX PPI. SaOS-2 full-length luciferase counterscreen, luminescence. inhibition, % at 8 µM. 77% of 6,200 active. AID 504607;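 active means mean inhibition at 8 µM reaching about 37%, which flags the compound as non-specific, limit read from the data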;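 further: p53-null SaOS-2 cells with luciferase driven by a doxycycline-inducible promoter; compound on cells about two nights before reading with doxycycline added after day one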
# Active calls of the source: *; ? = inconclusive; . = no result given.
SMILES,aSyn UTR inh,Mdm2 MdmX PPI,T cruzi inh,CSC inhib,SKKanGAS inh,Mdm2 MdmX conf,Full FLuc ctr
CCc1nc(N2CCN(C(C)=O)CC2)c2c3c(sc2n1)CC(C(C)(C)C)CC3 (stereo unspecified),11.1,72.3*,8.0,12.1,7.4,25.2,62.6*
O=C(NC(=S)Nn1cnc2c(cnn2-c2ccccc2)c1=O)c1ccc(Cl)cc1,16.8,1.3,-4.5,5.6,6.3,.,.
CC1CN(c2ccc([N+](=O)[O-])c(NCCOc3ccccc3)c2)CC(C)N1 (stereo unspecified),-20.8,25.0,41.8,61.8,1.3,.,.
Cc1ccc(Cn2c(C(CO)Nc3nc(-c4ccc(Cl)c([N+](=O)[O-])c4)cs3)nc3ccccc32)cc1 (stereo unspecified),-43.5,64.5*,9.0,23.2,39.2,15.6,.
COC1(OC)C(/C=C/c2ccc(C)cc2)C(C#N)(C#N)C1(OC)OC (stereo unspecified),-47.1,85.2*,-55.8,52.6,-4.2,43.0*,35.3
CSCc1cccc(C(=O)OC(C)C(=O)Nc2c(C)n(C)n(-c3ccccc3)c2=O)c1 (stereo unspecified),.,-9.1,.,.,.,.,.
COc1cccc(NC(=S)N2CCN(C(c3ccccc3)c3ccccc3)CC2)c1,-2.7,78.5*,8.6,21.4,7.4,41.6*,68.2*
CCc1cccc2c(C(=O)CN3C(=O)N(C)C4(CCCCC4)C3=O)c[nH]c12,.,52.5*,.,.,.,23.6,.
CCN(CC)c1ccc(/C=N/n2nnnc2N)c(O)c1,-88.7,48.1,24.6,25.3,0.6,.,.
CCCCN(C(C)=O)c1ccc(S(=O)(=O)NC2=NCCCCC2)cc1NC(C)=O,.,-26.0,.,-19.4,.,.,.
COC(=O)c1[nH]c2c(c1C)C(=O)CC(c1ccccc1)C2 (stereo unspecified),28.1,69.7*,24.1,55.9,-2.7,55.3*,89.5*
CCCCCc1cc(=O)oc2c(C(CCN(CC)CC)c3ccc(N(C)C)cc3)c(OC)cc(OC)c12 (stereo unspecified),34.5,90.1*,43.1,26.9,6.7,25.1,.
Cc1ccc(OCC(=O)N(Cc2ccco2)c2c(N)n(Cc3ccccc3)c(=O)[nH]c2=O)cc1C,.,-5.1,.,.,.,.,.
CCN1CCN(c2cc(C)c3cc(NC(=S)N4CCN(c5ccccc5)CC4)ccc3n2)CC1,20.0,100.3*,58.0*,41.5,-7.8,44.1*,52.4*
Cc1cccc(NC(=O)c2ccc(C(=O)Nc3cccc(C)c3)nc2)c1,-12.2,55.6*,-29.9,60.2,-4.0,51.7*,56.1*
O=C(Nc1ccccc1-c1nc2ccccc2s1)c1ccc(Br)o1,-8.5,60.2*,0.3,7.8,1.0,6.3,.
CCOC(=O)c1c(-c2ccccc2)oc2ccc(O)c(CN(C)C)c12,-21.3,54.6*,25.8,-4.2,4.7,22.9,.
Cc1ccc(CNc2ccc(N3CCOCC3)cc2)s1,-86.2,-121.1,1.5,-13.2,-0.7,.,.
O=c1c(O[C@@H]2O[C@H](CO)[C@@H](O)[C@H](O)[C@H]2O)c(-c2ccc(O)cc2)oc2cc(O)cc(O)c12,.,-19.8,.,-8.9,.,.,.
COc1ccc(N(C(=O)c2cccnc2)S(=O)(=O)c2ccc(Cl)cc2)cc1,-18.6,24.3,-3.8,.,-0.6,.,.
COc1ccc(C(=O)O/N=C(\N)c2ccccn2)c(OC)c1,30.6,69.4*,-2.0,6.5,2.3,37.7,.
O=C(CN1CCCc2ccccc21)N/N=C/c1c(O)ccc2ccccc12,17.8,81.3*,15.2,?,17.5,91.0*,30.3
Nc1c(C(=O)Nc2nc3ccccc3s2)sc2nc(-c3cccs3)ccc12,105.7*,86.8*,51.9,22.1,50.3*,-45.5,.
O=C(Nc1ccc(Cl)cc1)c1cc2c(cc1O)[nH]c1ccccc12,-3.3,97.3*,-14.0,115.6*,99.5*,92.7*,58.5*
Cc1c(Cc2ccccc2)c(=O)oc2c(C)c(OCC(=O)N[C@@H](Cc3ccccc3)C(=O)O)ccc12,22.2,-18.9,-15.1,-14.9,24.1,.,.
SMILES,aSyn UTR inh,Mdm2 MdmX PPI,T cruzi inh,CSC inhib,SKKanGAS inh,Mdm2 MdmX conf,Full FLuc ctr
CC(/C=N\Nc1nnc2c(n1)[nH]c1c(C)cccc12)=C\c1ccco1,-59.7,90.8*,-33.1,-2.5,-1.4,40.4*,57.2*
O=C(NC(Cc1c[nH]c2ccccc12)C(=O)Nc1ccc(F)cc1)c1cccs1 (stereo unspecified),33.6,85.8*,-8.8,-13.3,4.3,70.8*,70.3*
CC(C)c1ccc(NC(=O)COC(=O)C2CCCCC2)cc1,.,-29.6,.,-7.7,.,.,.
Cc1ccc(S(=O)(=O)c2cc3c(=O)n4cccc(C)c4nc3n(Cc3ccncc3)c2=N)cc1,44.8,52.6*,11.4,13.9,4.9,32.9,.
CC(C)Cn1c(N)c(C(=O)COC(=O)c2cc(C(F)(F)F)nc3c(C(F)(F)F)cccc23)c(=O)n(C)c1=O,5.8,88.0*,-8.1,-1.6,22.8,5.2,.
COc1ccccc1NC(=O)c1c(N=Cc2c(O)ccc3ccccc23)cnn1C,-44.5,51.5*,-4.8,?,-10.3,30.2,.
CC(=O)Nc1nc(-c2ccc3c(c2)CCN3C(=O)C2CC2)c(C)s1,-254.8,94.7*,-13.4,.,2.3,93.4*,50.5*
CN(C)CCn1cnc2c(c1=N)C(c1ccccc1)c1ccc3ccccc3c1O2 (stereo unspecified),90.4*,98.0*,35.7,14.5,3.8,70.8*,40.4*
N/C(=N\OC(=O)c1ccc(Cl)cc1Cl)c1ccccc1,15.0,-35.4,9.6,2.2,16.4,.,.
C[C@@H]1CN([C@H](C)CO)C(=O)c2cc(NC(=O)Nc3ccc(C(F)(F)F)cc3)ccc2O[C@H]1CN(C)S(=O)(=O)c1cccs1,.,80.5*,.,.,.,51.0*,44.2*
CCn1cc([N+](=O)[O-])c(C(=O)N2N=C(c3ccccc3)CC2c2ccc([N+](=O)[O-])cc2)n1 (stereo unspecified),-4.7,-25.3,13.0,9.7,12.9,.,.
Cc1ccc(C(C#N)c2ccc3c(C(F)(F)F)cc(C(F)(F)F)nc3n2)cc1 (stereo unspecified),3.5,57.7*,41.3,86.1*,10.1,-0.6,.
COc1ccc([C@H]2CC(=O)C=C(c3cccc4c3Oc3ccccc3S4)C2)cc1OC,.,27.8,.,31.3,.,.,.
CC1(C)CC(=O)C2=C(C1)OC1=C(C(=O)CC(C)(C)C1)C2c1ccc(O)cc1O,-11.1,99.5*,5.0,29.7,-3.8,83.0*,50.5*
COC(=O)c1cccc(NC(=O)NC(=O)c2ccc(Cl)cc2)c1,-11.6,68.9*,-1.0,32.4,-2.3,42.8*,73.0*
Cn1c(NC(=O)c2ccc(F)cc2)nc2ccccc21,-102.6,-70.8,-8.1,-8.5,21.9,.,.
[O-][n+]1c2ccccc2c2n1CCN1CCOC21c1ccc(Cl)cc1 (stereo unspecified),.,9.5,.,5.0,.,.,.
CN(Cc1cccnc1)C(=O)c1cc(COc2ccc3c(c2)CCCC3)on1,-127.4,-4.4,39.2,14.4,-16.4,.,.
C=CCN1c2ccccc2[C@]23C[C@@H](C(=O)OC)N(C(=O)c4ccc(Br)cc4)C2=NC(C(=O)OC)=C(C(=O)OC)[C@H]13,2.2,95.8*,-17.6,39.2,-5.8,68.3*,52.6*
